Assay outcomes (PubChem)
Env fusion inh – blocks HIV Env-driven cell-cell fusion. HeLa-JRFL Env/CEM21 cell fusion, luciferase. inhibition, % at 12.3 µM. 360,000 tested, 1.1% active. AID 651610;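 active = mean replicate inhibition score of at least 50 and every replicate individually at or above 50; inconclusive = only one of the two criteria met; inactive = mean below 50 and not all replicates reaching 50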;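 note: 0% = plate neutral controls and 100% = maraviroc near 300 nM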
PDI turbidity – inhibitors of human protein disulfide isomerase | P07237 | PDI insulin aggregation turbidity, A650, 90 min | inhibition, % at 10 µM | 350,000 tested, 0.052% active | AID 588391;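 active = mean inhibition across replicates of 30% or more, whatever share of single replicates reach that level; inconclusive = mean inhibition below 30% while every single replicate reaches 30%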
Target sequence (P07237 whole entry, looked up): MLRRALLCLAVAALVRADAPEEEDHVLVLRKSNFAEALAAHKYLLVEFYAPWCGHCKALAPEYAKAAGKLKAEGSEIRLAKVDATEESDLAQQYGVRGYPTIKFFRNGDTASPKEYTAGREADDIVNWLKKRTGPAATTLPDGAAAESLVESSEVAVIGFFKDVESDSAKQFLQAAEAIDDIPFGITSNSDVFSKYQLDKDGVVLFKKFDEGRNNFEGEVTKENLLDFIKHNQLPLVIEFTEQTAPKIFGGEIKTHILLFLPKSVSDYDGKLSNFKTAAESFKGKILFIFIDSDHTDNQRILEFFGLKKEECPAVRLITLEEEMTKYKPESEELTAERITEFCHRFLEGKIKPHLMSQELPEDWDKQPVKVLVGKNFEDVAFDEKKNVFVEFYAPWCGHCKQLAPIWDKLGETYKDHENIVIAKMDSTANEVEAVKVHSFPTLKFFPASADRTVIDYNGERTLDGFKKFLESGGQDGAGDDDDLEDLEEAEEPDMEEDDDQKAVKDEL
FN deposit inh – fibronectin deposition inhibition | AH1F fibroblasts, Alexa488-fibronectin deposition fluorescence, overnight | inhibition, % at 12.6 µM | 350,000 tested, 0.086% active | AID 743247;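 active = mean inhibition across replicates of 30% or more, regardless of how many single replicates reach that level; inconclusive = mean under 30% yet at least half of replicates reach 30%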;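 note: positive control wells lacked labelled fibronectin entirely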
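test system = AH1F fibroblasts assembling fluorescent fibronectin matrix | quantity = 10000 AH1F cells per well | buffer or medium = DMEM plus 2% serum, read in PBS | doses = single dose, pinned | incubation = 1 h cell attachment, overnight exposure to compound and label | detection = fluorescence at 485 nm excitation, 525 nm emission | read-out basis = inhibition from reduced deposited-fibronectin fluorescence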
INS-1E GSIS act – primary screen for activators of insulin secretion dependent on glucose, INS-1E cells, GLuc reporter luminescence. INS-1E GLuc reporter insulin secretion, 2-3 h. 370,000 tested, 0.61% active. activation, % at 16.6 µM. AID 743287;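 active = lowest replicate activation of at least 40%, so every replicate reaches that level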;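 note: 0% = median of neutral control wells and 100% = median of IBMX positive control wells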
ERp5 block – ERp5 (human) disulfide isomerase inhibition. Q15084. ERp5 insulin aggregation, absorbance 650 nm, 90 min. inhibition, % at 9.99 µM. 350,000 tested, 0.05% active;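 active = mean replicate inhibition above about 25%, with every replicate also reaching it, limit read from the data, passing the limit was not always enough; inconclusive = only one of those two criteria met; inactive = neither criterion met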
Numbers without * were called inactive; ? = inconclusive; nt = no result given; [ ] = remark or other dose. In the library only some 1.4% were active in any assay of this set; here they are far more common.

SMILES | Env fusion inh | PDI turbidity | FN deposit inh | INS-1E GSIS act | ERp5 block
COc1ccc(NC(=O)N(C)C[C@@H]2Oc3c(NS(C)(=O)=O)cccc3C(=O)N([C@@H](C)CO)C[C@@H]2C)cc1 | -16[16.7 µM] | nt | nt | 13 | -2
COc1cccc(S(=O)(=O)N(C)C[C@@H]2Oc3cc(C#CCC(C)C)ccc3S(=O)(=O)N([C@H](C)CO)C[C@@H]2C)c1 | 62*[16.7 µM] | nt | -5 | 0 | 1
CCOc1ccc(NC(=S)NCCCN2CCN(C3CCCCC3)CC2)cc1 | nt | -3 | 7 | 0 | 5
O=C(CSc1nnc(Cc2cccs2)n1Cc1ccco1)Nc1ccc(Cl)cc1Cl | 59* | 2 | 13 | nt | nt
O=C(C[C@@H]1C=C[C@H](NC(=O)CCN2CCCCC2)[C@@H](CO)O1)NCc1ccc(Cl)c(Cl)c1 | -2[16.7 µM] | nt | 7 | -5 | 4
Cc1ccc(-c2[nH]c(-c3ccc(C(=O)O)cc3)nc2-c2ccccc2)cc1 | 5 | 1 | -1 | -12 | -5
C[C@@H]1CN([C@H](C)CO)C(=O)c2cc(NS(=O)(=O)c3ccccc3)ccc2O[C@H]1CN(C)C | -9[16.7 µM] | nt | 3 | 27 | 0
COc1ccc(NC(=O)COc2cc(C)cc(C)c2)cc1S(=O)(=O)N1CCCCC1 | 61* | 5 | -1 | -12 | -3
O=C(Nc1ccc(Cl)cc1)C1CCCN(C2=NS(=O)(=O)c3ccccc32)C1 (stereo not given) | 70* | -2 | 3 | -6 | 2
CCC(C)(C)C1CCc2[nH]nc(C(=O)NC3CCCC3)c2C1 (stereo not given) | 11 | 1 | -5 | nt | 0
CC(=O)Nc1ccc(NC(=O)CSc2nc(=O)n3cccc(C)c3n2)cc1 | 0 | 32* | 7 | 23 | 8
CCOC(=O)/C=C1\SCC(=O)N1CC(=O)Nc1ccc(OC)c(OC)c1 | nt | -3 | nt | 13 | nt
Cc1ccc(S(=O)(=O)Nc2ccc3c(c2)C(=O)N([C@@H](C)CO)C[C@@H](C)[C@H](CN(C)Cc2ccc(C(F)(F)F)cc2)OCCCC[C@@H](C)O3)cc1 | 108*[16.7 µM] | nt | -6 | -11 | 4
COc1ccccc1-c1c(-c2ccc(O)cc2O)n[nH]c1C(F)(F)F | 93* | -2 | -2 | -44 | -2
COc1cccc(CN2[C@@H](CO)[C@H](c3ccccc3)C23CN(C(=O)C2CC2)C3)c1 | nt | nt | 4 | -9 | -3
CC(C)NC(=O)N[C@@H]1CC[C@H](CC(=O)O)O[C@H]1CO | 6[16.7 µM] | nt | 10 | 2 | -2
CN(c1ccc(C(=O)N2CCN(Cc3ccccc3)CC2)cc1)S(=O)(=O)c1ccccc1 | 27 | 1 | -3 | 56* | 0
COc1ccc(-c2ccc3c(c2)[C@@H]2[C@@H](CCN2C(=O)NC2CCCC2)[C@H](CO)N3C)cc1 | 59*[16.7 µM] | nt | 0 | -28 | 3
O=C(NCC[C@H]1CC[C@@H](NC(=O)C2CCCC2)[C@H](CO)O1)c1cc(Cl)cc(Cl)c1 | 19[16.7 µM] | nt | nt | -11 | -4
CCOc1ccc(CCNC(=O)CSCc2ccc(C)cc2)cc1OCC | -14 | 1 | 3 | -33 | -3
c1ccc(N(c2ccccc2)c2nc(-n3ccnc3)nc(-n3ccnc3)n2)cc1 | nt | -4 | nt | nt | nt
O=c1cc(-c2ccccc2Cl)oc2c([N+](=O)[O-])c(O)cc(O)c12 | 65* | -5 | -15 | -23 | -11
Cc1ccc(N2C(=O)c3ccccc3C2(O)c2ccccc2)cc1 (stereo not given) | 1 | 10 | nt | nt | -8
C1CCC(C(CC2CCCCN2)C2CCCCC2)CC1 (stereo not given) | -7 | 1 | 6 | 104* | -7
C[C@H]1CCCCO[C@H](CN(C)C(=O)CCCN(C)C)[C@@H](C)CN([C@@H](C)CO)C(=O)c2cc(NC(=O)NC3CCCCC3)ccc2O1 | -10[16.7 µM] | nt | nt | 8 | 4
SMILES | Env fusion inh | PDI turbidity | FN deposit inh | INS-1E GSIS act | ERp5 block
CCCN(C)C[C@@H]1Oc2cc(-c3ccc(C)cc3)ccc2S(=O)(=O)N([C@@H](C)CO)C[C@@H]1C | 10[16.7 µM] | nt | -5 | 2 | -10
Cc1ccc(C)c(NC(=O)c2ccc3ccccc3n2)c1 | nt | -5 | nt | 31 | nt
CCOC(=O)[C@@H]1[C@H]2COc3ccc(Br)cc3[C@@H]2N2C(=O)N(c3ccccc3)C(=O)[C@@]12C | 87* | -6 | 5 | -5 | 2
O=C(O)c1cccc(Nc2ccnc(Nc3cccc(C(=O)O)c3)n2)c1 | 59* | -2 | 2 | 1 | 3
CN(C)c1nc(OCCNC(=O)COc2ccc(Cl)cc2Cl)nc(N2CCOCC2)n1 | 41* | 1 | 0 | nt | nt
N#C[C@H]1[C@H](c2ccccc2C2=CCCCC2)[C@@H](CO)N1S(=O)(=O)c1ccccc1 | nt | nt | 67* | -23 | -1
Cc1ccccc1-c1ccc2c(c1)O[C@H](CN(C)C(=O)Nc1ccc(C(F)(F)F)cc1)[C@H](C)CN([C@H](C)CO)S2(=O)=O | 72*[16.7 µM] | nt | 6 | -19 | 1
Nc1c(-c2ccccc2)nc2ncccn12 | -2 | nt | 0 | 49* | 5
COc1ccc2c3c(n(C)c2c1)[C@H](CO)N(S(C)(=O)=O)CC31CCN(CC2CCCC2)CC1 | nt | nt | nt | 7 | 60*
C[C@@H]1CN([C@H](C)CO)C(=O)c2cc(C3=CCCC3)cnc2O[C@@H]1CN(C)C(=O)C1CCCCC1 | 0[16.7 µM] | nt | nt | -1 | -1
CCNC(=O)C[C@@H]1CC[C@H]2[C@H](COc3ccc(NC(=O)c4ccc5c(c4)OCO5)cc3C(=O)N2C)O1 | 9[16.7 µM] | nt | -16 | 0 | -3
O=C(Cc1ccc(S(=O)(=O)N2CCOCC2)s1)N1CCN(S(=O)(=O)c2ccc(Cl)cc2)CC1 | 70* | -5 | -4 | nt | -7
CC1=CC(=C2C(=O)c3ccccc3C2=O)C=C(C)N1C | nt | -2 | nt | 5 | nt
O=C(C[C@H]1C=C[C@H](NC(=O)Nc2ccc(C(F)(F)F)cc2)[C@H](CO)O1)NCc1cc(F)cc(F)c1 | 5[16.7 µM] | nt | 3 | 12 | -5
Nc1c(S(=O)(=O)c2cccs2)c2nc3ccccc3nc2n1CCc1ccccc1 | 81* | nt | -2 | nt | nt
C/C=C1\COC(C(=O)NCc2cccc(OC)c2OC)(C(F)(F)F)C=C1C=C1CCCCC1 (stereo not given) | 71* | 6 | -17 | 73* | 0
Cc1ccc(CNC(=O)CCCC(=O)c2ccccc2)cc1 | -13 | 4 | 3 | 32 | -1
COc1cc2ncnc(NCc3ccccc3)c2cc1OC | nt | -4 | nt | 6 | nt
O=C1N[C@H](Cc2ccccc2)COCn2nncc2CC[C@@H]1Cc1ccccc1 | -20[16.7 µM] | nt | -8 | 10 | nt
COc1ccc(CN(CCN2CCOCC2)C(=O)c2c(F)cccc2F)cc1OC | nt | 0 | nt | 31 | -3
CCC(=O)Nc1ccc2c(c1)C(=O)N(C)[C@H]1CC[C@H](CC(=O)NCC3CC3)O[C@H]1CO2 | 6[16.7 µM] | nt | -11 | -5 | 60*
COCC(=O)N(C)C[C@H]1Oc2ncc(Br)cc2C(=O)N([C@H](C)CO)C[C@H]1C | 80*[16.7 µM] | nt | nt | 19 | 1
COc1cc(/C=N/Nc2cc(C)nc(NS(=O)(=O)c3ccc(C)cc3)n2)ccc1O | 11 | 28 | -2 | 46* | 1
